According to BindingDB's records for doi:10.1021/acs.jmedchem.0c02249 (Lundbeck Research Usa, 2021):

Legend:
P2X purinoceptor 7 [1] = biological target: T1, P2X purinoceptor 7 (Rattus norvegicus, UniProt Q64663); assay: Antagonist activity at rat P2X7 receptor expressed in HEK293 cells assessed as inhibition of BzATP-induced calcium-flux measured after 60 mins by FLIPR analysis
T1 sequence (Q64663 whole entry): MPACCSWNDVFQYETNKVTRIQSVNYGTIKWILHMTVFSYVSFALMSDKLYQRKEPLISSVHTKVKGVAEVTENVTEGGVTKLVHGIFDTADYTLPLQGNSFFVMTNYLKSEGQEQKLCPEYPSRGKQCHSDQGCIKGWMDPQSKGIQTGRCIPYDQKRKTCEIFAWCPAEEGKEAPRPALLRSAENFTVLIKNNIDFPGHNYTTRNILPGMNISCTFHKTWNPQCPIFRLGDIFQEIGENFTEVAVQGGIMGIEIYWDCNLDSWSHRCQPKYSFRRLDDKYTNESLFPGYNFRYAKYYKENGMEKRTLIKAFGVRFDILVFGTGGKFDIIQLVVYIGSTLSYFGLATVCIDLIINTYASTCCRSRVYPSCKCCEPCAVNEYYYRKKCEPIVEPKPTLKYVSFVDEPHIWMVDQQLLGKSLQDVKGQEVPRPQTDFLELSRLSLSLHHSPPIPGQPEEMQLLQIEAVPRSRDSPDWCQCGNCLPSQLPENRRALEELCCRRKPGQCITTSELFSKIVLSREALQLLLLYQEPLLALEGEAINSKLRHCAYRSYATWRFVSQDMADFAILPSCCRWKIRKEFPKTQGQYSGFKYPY
How it was run: (§1)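 Stable rat or mouse P2X7 HEK293 cells in HBSS/20 mM HEPES/2.5 mM probenecid/0.05% BSA, pH 7.4, were loaded with Fluo-4 NW (37 °C 30 min, RT 30 min). After 30 min at RT, calcium fluorescence was read by FLIPR; n ≥ 3.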

P2X purinoceptor 7 [2] = biological target: T2, P2X purinoceptor 7 (Homo sapiens, UniProt Q99572); assay: Antagonist activity at human P2X7 receptor expressed in HEK293 cells assessed as inhibition of BzATP-induced calcium-flux measured after 60 mins by FLIPR analysis
T2 sequence (Q99572 whole entry): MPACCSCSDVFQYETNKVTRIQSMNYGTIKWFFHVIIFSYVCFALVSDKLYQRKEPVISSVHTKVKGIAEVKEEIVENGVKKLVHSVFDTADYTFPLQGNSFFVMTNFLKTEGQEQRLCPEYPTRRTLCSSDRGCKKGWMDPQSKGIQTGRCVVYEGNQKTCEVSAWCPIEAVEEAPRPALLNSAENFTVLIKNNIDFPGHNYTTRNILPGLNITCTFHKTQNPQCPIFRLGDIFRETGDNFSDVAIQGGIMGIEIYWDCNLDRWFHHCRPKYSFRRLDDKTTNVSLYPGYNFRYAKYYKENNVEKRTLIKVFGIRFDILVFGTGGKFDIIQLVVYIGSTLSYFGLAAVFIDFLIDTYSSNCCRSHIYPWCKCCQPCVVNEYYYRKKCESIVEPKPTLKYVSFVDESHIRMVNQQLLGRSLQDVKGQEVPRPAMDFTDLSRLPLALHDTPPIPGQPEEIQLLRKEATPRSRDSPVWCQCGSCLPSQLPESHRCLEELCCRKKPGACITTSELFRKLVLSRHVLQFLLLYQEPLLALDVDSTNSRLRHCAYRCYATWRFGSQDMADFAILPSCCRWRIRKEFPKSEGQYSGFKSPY

P2X purinoceptor 7 [3] = biological target: T1, P2X purinoceptor 7; assay: Displacement of [3H]-A-804598 from rat P2X7 receptor expressed in HEK293 cell membrane by in vitro binding assay
P2X purinoceptor 7 [4] = biological target: T3, P2X purinoceptor 7 (Mus musculus, UniProt Q9Z1M0); assay: Antagonist activity at mouse P2X7 receptor expressed in HEK293 cells assessed as inhibition of BzATP-induced calcium-flux measured after 60 mins by FLIPR analysis; how it was run: as §1
T3 sequence (Q9Z1M0 whole entry): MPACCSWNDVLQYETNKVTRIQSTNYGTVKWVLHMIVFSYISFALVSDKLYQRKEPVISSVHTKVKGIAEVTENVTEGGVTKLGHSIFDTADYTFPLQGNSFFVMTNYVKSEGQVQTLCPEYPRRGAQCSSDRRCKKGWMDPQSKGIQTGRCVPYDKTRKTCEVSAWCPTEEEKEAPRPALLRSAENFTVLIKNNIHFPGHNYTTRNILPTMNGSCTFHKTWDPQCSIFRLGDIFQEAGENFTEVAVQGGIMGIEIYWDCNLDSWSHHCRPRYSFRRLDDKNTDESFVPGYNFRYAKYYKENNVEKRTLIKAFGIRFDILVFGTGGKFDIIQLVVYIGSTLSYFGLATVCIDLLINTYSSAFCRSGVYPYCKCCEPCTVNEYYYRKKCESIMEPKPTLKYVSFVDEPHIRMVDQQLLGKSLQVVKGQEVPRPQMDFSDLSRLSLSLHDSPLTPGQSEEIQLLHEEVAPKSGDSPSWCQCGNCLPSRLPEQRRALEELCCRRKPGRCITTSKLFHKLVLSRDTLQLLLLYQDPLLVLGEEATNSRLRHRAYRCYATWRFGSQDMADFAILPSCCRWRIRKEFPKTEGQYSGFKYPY

- IC50 (P2X purinoceptor 7 [1]): 200 nM
- IC50 (P2X purinoceptor 7 [2]): 5800 nM
- Ki (P2X purinoceptor 7 [3]): 1000 nM
- IC50 (P2X purinoceptor 7 [4]): 1300 nM
Structure (SMILES): CCOc1ccc(Nc2ccc(/C(=C3C=C/C(=[N+](/CC)Cc4cccc(S(=O)(=O)[O-])c4)C=C/3C)c3ccc(N(CC)Cc4cccc(S(=O)(=O)O)c4)cc3C)cc2)cc1 [E133]
